test system: HL-60; assay: Antiproliferative activity against human HL60 cells after 72 hrs by MTT assay; assay type: functional; conditions: HL-60, 72 h
Summary of the method: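 HL-60 cells from ATCC grown in phenol red-free RPMI-1640 with 10% FBS at 37 °C, 5% CO2. Seeded 5,000 cells/well, treated at ten concentrations in quadruplicate (final 0.5% DMSO; vehicle control 0.5% DMSO). After 72 h, MTT (2.5 mg/mL solution) added for 4 h, formazan dissolved in acidic isopropanol/Triton for 16 h, A570 read. GI50 set relative to a Day 0 density plate; 95% CI given.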

`C/C1=C/CC[C@@]2(C)O[C@@H]2[C@H]2OC(=O)[C@@H](CN3CCCCC3)[C@@H]2CC1` and `C/C1=C/CC[C@@]2(C)O[C@@H]2[C@H]2OC(=O)[C@@H](CN3CCCC3)[C@@H]2CC1` are within 1.5-fold of each other in GI50: 0.84 µM for the first, 0.75 µM for the second.

Going from `C/C1=C/CC[C@@]2(C)O[C@@H]2[C@H]2OC(=O)[C@@H](CN3CCCC(F)C3)[C@@H]2CC1` (stereo partly specified) to `C/C1=C/CC[C@@]2(C)O[C@@H]2[C@H]2OC(=O)[C@@H](CN3CC[C@@H](F)C3)[C@@H]2CC1`, the GI50 falls from 1.13 µM to 0.58 µM (1.9-fold).

First: C/C1=C/CC[C@@]2(C)O[C@@H]2[C@H]2OC(=O)[C@@H](CN3CCCC(F)(F)C3)[C@@H]2CC1
Second: C/C1=C/CC[C@@]2(C)O[C@@H]2[C@H]2OC(=O)[C@@H](CN3CCC(F)(F)C3)[C@@H]2CC1
The GI50 of the first is 2-fold higher: 16.9 µM for the first, 8.32 µM for the second.

First: C/C1=C/CC[C@@]2(C)O[C@@H]2[C@H]2OC(=O)[C@@H](CN3CCCC(C(F)(F)F)C3)[C@@H]2CC1 (stereo partly specified)
Second: C/C1=C/CC[C@@]2(C)O[C@@H]2[C@H]2OC(=O)[C@@H](CN3CCC(C(F)(F)F)CC3)[C@@H]2CC1
The GI50 of the first is 1.7-fold higher: 1.69 µM for the first, 1 µM for the second.

Going from `C/C1=C/CC[C@@]2(C)O[C@@H]2[C@H]2OC(=O)[C@@H](CN3CCC(F)CC3)[C@@H]2CC1` to `C/C1=C/CC[C@@]2(C)O[C@@H]2[C@H]2OC(=O)[C@@H](CN3CC[C@H](F)C3)[C@@H]2CC1`, the GI50 rises from 1.77 µM to 24.7 µM (14-fold).

`C/C1=C\CC[C@@]2(C)O[C@@H]2[C@H]2OC(=O)[C@@H](CN3CCC(F)(F)CC3)[C@@H]2CC1` and `C=C1C(=O)O[C@@H]2C3O[C@]3(C)CC/C=C(\C)CC[C@@H]12` (stereo partly specified) are within 1.5-fold of each other in GI50: 0.69 µM for the first, 0.52 µM for the second.

Compared with `C/C1=C/CC[C@@]2(C)O[C@@H]2[C@H]2OC(=O)[C@@H](CN3CCCCC3)[C@@H]2CC1`, `C/C1=C/CC[C@@]2(C)O[C@@H]2[C@H]2OC(=O)[C@@H](CN3CCCC3)[C@@H]2CC1` is 4-fold lower in LC50 (concentration killing 50% of cells): 10.1 µM for the first, 2.54 µM for the second.

Going from `C/C1=C/CC[C@@]2(C)O[C@@H]2[C@H]2OC(=O)[C@@H](CN3CCCC(C(F)(F)F)C3)[C@@H]2CC1` (stereo partly specified) to `C/C1=C/CC[C@@]2(C)O[C@@H]2[C@H]2OC(=O)[C@@H](CN3CCC(C(F)(F)F)CC3)[C@@H]2CC1`, the LC50 (concentration killing 50% of cells) falls from 21.3 µM to 3.11 µM (6.8-fold).

Going from `C/C1=C/CC[C@@]2(C)O[C@@H]2[C@H]2OC(=O)[C@@H](CN3CCC(F)CC3)[C@@H]2CC1` to `C/C1=C/CC[C@@]2(C)O[C@@H]2[C@H]2OC(=O)[C@@H](CN3CC[C@@H](F)C3)[C@@H]2CC1`, the LC50 (concentration killing 50% of cells) falls from 8.07 µM to 1.66 µM (4.9-fold).

`C/C1=C\CC[C@@]2(C)O[C@@H]2[C@H]2OC(=O)[C@@H](CN3CCC(F)(F)CC3)[C@@H]2CC1` and `C/C1=C/CC[C@@]2(C)O[C@@H]2[C@H]2OC(=O)[C@@H](CN3CCC(F)(F)C3)[C@@H]2CC1` are within 1.5-fold of each other in LC50 (concentration killing 50% of cells): 17.7 µM for the first, 23.8 µM for the second.

Compared with `C/C1=C/CC[C@@]2(C)O[C@@H]2[C@H]2OC(=O)[C@@H](CN3CCCCC3)[C@@H]2CC1`, `C/C1=C/CC[C@@]2(C)O[C@@H]2[C@H]2OC(=O)[C@@H](CN3CCCC3)[C@@H]2CC1` is 2.3-fold lower in TGI: 3.99 µM for the first, 1.74 µM for the second.

Going from `C/C1=C/CC[C@@]2(C)O[C@@H]2[C@H]2OC(=O)[C@@H](CN3CCCC(F)C3)[C@@H]2CC1` (stereo partly specified) to `C/C1=C/CC[C@@]2(C)O[C@@H]2[C@H]2OC(=O)[C@@H](CN3CC[C@@H](F)C3)[C@@H]2CC1`, the TGI falls from 12.2 µM to 1.18 µM (10-fold).

First: C/C1=C/CC[C@@]2(C)O[C@@H]2[C@H]2OC(=O)[C@@H](CN3CCCC(C(F)(F)F)C3)[C@@H]2CC1 (stereo partly specified)
Second: C/C1=C/CC[C@@]2(C)O[C@@H]2[C@H]2OC(=O)[C@@H](CN3CCC(C(F)(F)F)CC3)[C@@H]2CC1
The TGI of the first is 3.4-fold higher: 7.29 µM for the first, 2.14 µM for the second.

Compared with `C/C1=C/CC[C@@]2(C)O[C@@H]2[C@H]2OC(=O)[C@@H](CN3CCC(F)CC3)[C@@H]2CC1`, `C/C1=C/CC[C@@]2(C)O[C@@H]2[C@H]2OC(=O)[C@@H](CN3CC[C@H](F)C3)[C@@H]2CC1` is 8.1-fold higher in TGI: 5.7 µM for the first, 46.2 µM for the second.

First: C/C1=C\CC[C@@]2(C)O[C@@H]2[C@H]2OC(=O)[C@@H](CN3CCC(F)(F)CC3)[C@@H]2CC1
Second: C/C1=C/CC[C@@]2(C)O[C@@H]2[C@H]2OC(=O)[C@@H](CN3CCC(F)(F)C3)[C@@H]2CC1
The TGI of the first is 3.3-fold lower: 5.58 µM for the first, 18.3 µM for the second.

With `C=C1C(=O)O[C@@H]2C3O[C@]3(C)CC/C=C(\C)CC[C@@H]12` (stereo partly specified) the TGI was 1.36 µM.
